Calls of active or inactive are those of the source.
What was measured:
Mus musculus [1] = assay: (§1) In vivo inhibition of Wnt/beta-catenin signaling pathway in human HCT116 cells xenografted in BALB/c-nu mouse assessed as downregulation of CCND1 mRNA expression at 10 to 20 mg/kg, ip administered 3 times per week measured after 4 weeks by real-time PCR analysis; type: functional, organism-based; conditions: HCT-116
Outline: (§2)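 Frozen tumors from ip-dosed HCT116 xenograft mice were extracted with TRI reagent and reverse-transcribed. SYBR Green real-time PCR run 40 cycles of 95/56/72 °C. Expression by 2^−ΔΔCT normalized to β-actin, relative to vehicle-treated controls; quadruplicate.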

HCT-116 [2] = assay: Antitumor activity against human HCT116 cells xenografted in BALB/c-nu mouse assessed as tumor growth inhibition at 20 mg/kg, ip administered 3 times per week for 4 weeks measured every 2 to 3 days during treatment relative to control; type: functional; conditions: HCT-116, ip, route intraperitoneal, read-out: TGI
Outline: (§3)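 Female BALB/c-nu mice, 4−6 weeks old, acclimated one week, given 2 × 10^6 HCT116 cells sc in the flank. Dosing began near 100 mm3, about day 8; five mice per group. Dose in 0.5% Tween 80 in normal saline, 200 μL ip; controls got vehicle. Tumor volume by caliper = L × W × H/2. Study ended when control tumors averaged ~1300 mm3.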

Mus musculus [3] = assay: In vivo inhibition of Wnt/beta-catenin signaling pathway in human HCT116 cells xenografted in BALB/c-nu mouse assessed as downregulation of MMP7 mRNA expression at 10 to 20 mg/kg, ip administered 3 times per week measured after 4 weeks by real-time PCR analysis; type: functional, organism-based; conditions: HCT-116; outline: as §2
Mus musculus [4] = assay: as §1, with “Ki-67” for “CCND1 mRNA”, “hematoxylin staining-based inverted phase-contrast microscopic” for “real-time PCR”; type: functional, organism-based; conditions: HCT-116
Outline: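 Immunohistochemistry on xenograft tumor sections from ip-dosed mice. Ki-67 detected with anti-Ki67 antibody and an LSAB+ HRP system. Sections counterstained with hematoxylin and photographed under an inverted phase-contrast microscope at 200×.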

HCT-116 [5] = assay: Inhibition of Wnt/beta-catenin signaling pathway in human HCT116 cells assessed as downregulation of CCND1 protein expression at 5 to 10 uM after 24 to 48 hrs by Western blot analysis; type: cell-based
Outline: (§4)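 HCT116 cells treated 24 or 48 h. Lysed in RIPA buffer; equal protein run on 8−13% SDS-PAGE, blotted to PVDF, probed for β-catenin, c-myc and cyclin D1, detected by ECL. β-Actin served as internal standard; four determinations.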

HCT-116 [6] = assay: Inhibition of Wnt/beta-catenin signaling pathway in human HCT116 cells assessed as downregulation of CMYC protein expression at 5 to 10 uM after 24 to 48 hrs by Western blot analysis; type: cell-based; outline: as §4
Mus musculus [7] = assay: In vivo inhibition of Wnt/beta-catenin signaling pathway in human HCT116 cells xenografted in BALB/c-nu mouse assessed as downregulation of NKD1 mRNA expression at 10 to 20 mg/kg, ip administered 3 times per week measured after 4 weeks by real-time PCR analysis; type: functional, organism-based; conditions: HCT-116; outline: as §2
HCT-116 [8] = assay: Cytotoxicity against human HCT116 cells assessed as growth inhibition at 5 to 20 uM by SRB assay; type: functional, cell-based; conditions: TDE = time-dependent effect
Outline: (§5)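 HCT116 cells seeded at 6 × 10^3/well and grown 24 h. Day-zero plates fixed; others exposed 24, 48 or 72 h. Fixed with 10% TCA, stained with 0.4% SRB in 1% acetic acid, dye taken up in 10 mM Tris pH 10.0, read at 515 nm. Proliferation % = (compound − day zero)/(control − day zero) × 100. IC50 by nonlinear regression; four determinations.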

HCT-116 [9] = assay: Inhibition of Wnt/beta-catenin signaling pathway in human HCT116 cells assessed as downregulation of CCND1 mRNA expression at 5 to 10 uM after 12 hrs by real-time PCR analysis; type: cell-based
Outline: (§6)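 HCT116 cells treated 12 h. Total RNA by TRI reagent, reverse-transcribed, SYBR Green real-time PCR: 40 cycles of 95 °C 20 s, 56 °C 20 s, 72 °C 30 s. Fold change by 2^−ΔΔCT normalized to β-actin, relative to untreated control; quadruplicate.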

Mus musculus [10] = assay: In vivo inhibition of Wnt/beta-catenin signaling pathway in human HCT116 cells xenografted in BALB/c-nu mouse assessed as downregulation of CMYC mRNA expression at 10 to 20 mg/kg, ip administered 3 times per week measured after 4 weeks by real-time PCR analysis; type: functional, organism-based; conditions: HCT-116; outline: as §2
HCT-116 [11] = assay: Inhibition of Wnt/beta-catenin signaling pathway in human HCT116 cells assessed as downregulation of DKK1 mRNA expression at 5 to 10 uM after 12 hrs by real-time PCR analysis; type: cell-based; outline: as §6
HCT-116 [12] = assay: Inhibition of Wnt/beta-catenin signaling pathway in human HCT116 cells assessed as downregulation of AXIN2 mRNA expression at 5 to 10 uM after 12 hrs by real-time PCR analysis; type: cell-based; outline: as §6
HCT-116 [13] = assay: Inhibition of Wnt/beta-catenin signaling pathway in human HCT116 cells assessed as downregulation of total beta-catenin protein expression at 5 to 10 uM after 24 to 48 hrs by Western blot analysis; type: cell-based; outline: as §4
Mus musculus [14] = assay: as §1, with “beta-catenin” for “CCND1 mRNA”, “hematoxylin staining-based inverted phase-contrast microscopic” for “real-time PCR”; type: functional, organism-based; conditions: HCT-116
HEK293 [15] = assay: Inhibition of Wnt/beta-catenin (unknown origin) signaling pathway expressed in HEK293 cells assessed as inhibition of TCF4 transcriptional activity at 5 to 40 uM after 24 hrs by FOPflash reporter gene assay; type: cell-based; conditions: Homo sapiens
Outline: (§7)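 HEK293 cells seeded at 1.5 × 10^4/well. After 24 h, lipofected with 0.1 μg TOPflash or FOPflash, 0.005 μg Renilla, 0.02 μg β-catenin and 0.004 μg TCF4 vectors. Treated 24 h after transfection for 24 h. Dual luciferase read-out, firefly normalized to Renilla, relative to vehicle; triplicate.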

Mus musculus [16] = assay: In vivo inhibition of Wnt/beta-catenin signaling pathway in human HCT116 cells xenografted in BALB/c-nu mouse assessed as downregulation of CCND1 protein expression at 10 to 20 mg/kg, ip administered 3 times per week measured after 4 weeks by Western blot analysis; type: functional, organism-based; conditions: HCT-116
Outline: (§8)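 Part of each frozen xenograft tumor was thawed on ice and hand-homogenized in Complete Lysis Buffer. Protein was quantified and aliquots stored at −80 °C. Western blot: SDS-PAGE, PVDF transfer, ECL detection, compared with vehicle-treated tumors.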

HCT-116 [17] = assay: Inhibition of Wnt/beta-catenin signaling pathway in human HCT116 cells assessed as downregulation of PLAU mRNA expression at 5 to 10 uM after 12 hrs by real-time PCR analysis; type: cell-based; outline: as §6
Mus musculus [18] = assay: In vivo inhibition of Wnt/beta-catenin signaling pathway in human HCT116 cells xenografted in BALB/c-nu mouse assessed as downregulation of survivin protein expression at 10 to 20 mg/kg, ip administered 3 times per week measured after 4 weeks by Western blot analysis; type: functional, organism-based; conditions: HCT-116; outline: as §8
HCT-116 [19] = assay: Cytotoxicity against human HCT116 cells assessed as growth inhibition after 24 hrs by SRB assay; type: functional, cell-based; conditions: HCT-116, 24 h; outline: as §5
HCT-116 [20] = assay: Inhibition of Wnt/beta-catenin signaling pathway in human HCT116 cells assessed as downregulation of MMP7 mRNA expression at 5 to 10 uM after 12 hrs by real-time PCR analysis; type: cell-based; outline: as §6
HCT-116 [21] = assay: Inhibition of Wnt/beta-catenin codon 45 deletion mutant signaling pathway human HCT116 cells assessed as inhibition of TCF4 transcriptional activity after 24 hrs by TOPflash reporter gene assay; type: cell-based
Outline: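 HCT116 cells seeded at 1.5 × 10^4/well and lipofected after 24 h with 0.1 μg TOPflash (or FOPflash) plus 0.005 μg Renilla; no β-catenin/TCF4 added. Treated 24 h for 24 h. Dual luciferase, Renilla-normalized, relative to vehicle; means ± SD, n = 3, four separate determinations.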

HCT-116 [22] = assay: Cytotoxicity against human HCT116 cells assessed as growth inhibition after 48 hrs by SRB assay; type: functional, cell-based; conditions: HCT-116, 48 h; outline: as §5
HCT-116 [23] = assay: Inhibition of Beta-catenin/TCF complex binding to DNA in human HCT116 cells at 5 to 10 uM after 30 mins by electrophoretic mobility shift assay; type: cell-based
Outline: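 HCT116 cells (1 × 10^6) treated 30 min. Nuclear extract made by NP-40 hypotonic lysis, then 420 mM NaCl hypertonic extraction; protein by Bradford. Binding: 8 μg nuclear protein with 1.5 pmol biotin-labeled TCF binding probe, 15 °C for 30 min, read by EMSA against vehicle-treated cells.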

Mus musculus [24] = assay: as §1, with “cyclin D1” for “CCND1 mRNA”, “hematoxylin staining-based inverted phase-contrast microscopic” for “real-time PCR”; type: functional, organism-based; conditions: HCT-116
HCT-116 [25] = assay: Cytotoxicity against human HCT116 cells assessed as growth inhibition after 72 hrs by SRB assay; type: functional, cell-based; conditions: HCT-116, 72 h; outline: as §5
HCT-116 [26] = assay: Antitumor activity against human HCT116 cells xenografted in BALB/c-nu mouse assessed as tumor growth inhibition at 10 mg/kg, ip administered 3 times per week for 4 weeks measured every 2 to 3 days during treatment relative to control; type: functional; conditions: HCT-116, ip, route intraperitoneal, read-out: TGI; outline: as §3
Mus musculus [27] = assay: Toxicity in BALB/c-nu mouse xenografted with human HCT116 cells assessed as change in body weight at 10 to 20 mg/kg, ip administered 3 times per week measured for 4 weeks; type: organism-based, HCT-116; parameters: dose 10-20 mg/kg, route intraperitoneal; conditions: in vivo, 672 h
Outline: (§9)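 Same HCT116 flank xenograft in female BALB/c-nu mice, five per group, dosed ip in 0.5% Tween 80/saline with vehicle controls. Toxicity was judged from lethality and body weight loss, with body weights tracked through the study.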

HCT-116 [28] = assay: Inhibition of Wnt/beta-catenin signaling pathway in human HCT116 cells assessed as downregulation of NKD1 mRNA expression at 5 to 10 uM after 12 hrs by real-time PCR analysis; type: cell-based; outline: as §6
HCT-116 [29] = assay: Inhibition of Wnt/beta-catenin signaling pathway in human HCT116 cells assessed as downregulation of CMYC mRNA expression at 5 to 10 uM after 12 hrs by real-time PCR analysis; type: cell-based; outline: as §6
Mus musculus [30] = assay: Toxicity in BALB/c-nu mouse xenografted with human HCT116 cells assessed as overt toxicity at 10 to 20 mg/kg, ip administered 3 times per week measured for 4 weeks; type: organism-based, HCT-116; parameters: dose 10-20 mg/kg, route intraperitoneal; conditions: in vivo, 672 h; outline: as §9
Mus musculus [31] = assay: In vivo inhibition of Wnt/beta-catenin signaling pathway in human HCT116 cells xenografted in BALB/c-nu mouse assessed as downregulation of PLAU mRNA expression at 10 to 20 mg/kg, ip administered 3 times per week measured after 4 weeks by real-time PCR analysis; type: functional, organism-based; conditions: HCT-116; outline: as §2
HCT-116 [32] = assay: Cytotoxicity against human HCT116 cells assessed as growth inhibition after 24 to 72 hrs by SRB assay; type: functional, cell-based; outline: as §5
HEK293 [33] = assay: Inhibition of Wnt/beta-catenin (unknown origin) signaling pathway expressed in HEK293 cells assessed as inhibition of TCF4 transcriptional activity after 24 hrs by TOPflash reporter gene assay; type: cell-based; conditions: Homo sapiens; outline: as §7
Mus musculus [34] = assay: In vivo inhibition of Wnt/beta-catenin signaling pathway in human HCT116 cells xenografted in BALB/c-nu mouse assessed as downregulation of CMYC protein expression at 10 to 20 mg/kg, ip administered 3 times per week measured after 4 weeks by Western blot analysis; type: functional, organism-based; conditions: HCT-116; outline: as §8
HEK293 [35] = assay: Inhibition of Wnt/beta-catenin (unknown origin) signaling pathway expressed in HEK293 cells assessed as inhibition of TCF4 transcriptional activity at 5 to 40 uM after 24 hrs by TOPflash reporter gene assay; type: cell-based; conditions: Homo sapiens
Outline: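 HEK293 cells seeded at 1.5 × 10^4 per well and cotransfected (Lipofectamine 2000) with TOPflash luciferase reporter 0.1 μg, Renilla 0.005 μg for normalization, pcDNA β-catenin 0.02 μg and TCF4 expression vector 0.004 μg to activate Wnt; 24 h later treated with compound or solvent for 24 h; dual luciferase read-out, Renilla-normalized, relative to vehicle; triplicate.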

O=C/C=C/c1ccccc1O [2-HYDROXYCINNAMALDEHYDE]
active: inhibition (Mus musculus [1]) | inhibition (Mus musculus [3]) | inhibition (Mus musculus [4]) | inhibition (HCT-116 [5]) | inhibition (HCT-116 [6]) | inhibition (Mus musculus [7]) | Activity (HCT-116 [8]) tde | inhibition (HCT-116 [9]) | inhibition (Mus musculus [10]) | inhibition (HCT-116 [11]) | inhibition (HCT-116 [12]) | inhibition (HCT-116 [13]) | inhibition (Mus musculus [14]) | inhibition (Mus musculus [16]) | inhibition (HCT-116 [17]) | inhibition (Mus musculus [18]) | inhibition (HCT-116 [20]) | inhibition (HCT-116 [21]) Dose-dependent effect | inhibition (HCT-116 [23]) | inhibition (Mus musculus [24]) | inhibition (HCT-116 [28]) | inhibition (HCT-116 [29]) | inhibition (Mus musculus [31]) | Activity (HCT-116 [32]) Dose-dependent effect | inhibition (HEK293 [33]) Dose-dependent effect | inhibition (Mus musculus [34])
6.17 µM: IC50 (HCT-116 [25])
52%: inhibition in vivo at 10 mg/kg (HCT-116 [26])
6.62 µM: IC50 (HCT-116 [22])
8.14 µM: IC50 (HCT-116 [19])
inactive: inhibition (HEK293 [15])
Non-toxic: Activity (Mus musculus [27]) | Activity (Mus musculus [30])
69%: inhibition in vivo at 20 mg/kg (HCT-116 [2])

O=C/C=C/c1ccccc1
active: inhibition (HEK293 [35])

COc1ccccc1/C=C/C=O
active: inhibition (HEK293 [35])
